Test results from ChEMBL document CHEMBL1157298, “Bioactive dammarane triterpenes from the mangrove plant Bruguiera gymnorrhiza” (J Nat Prod, 2006).
Active and inactive are the calls of the source. The rule behind the calls is not given here.

How the values were obtained:
HepG2 [1] = test: Induction of ARE in human HepG2 cells by luciferase assay; format: functional, cell-based
In short: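 Stably transfected HepG2 cells carrying an ARE-luciferase reporter. EC50 is the concentration giving activation halfway between the DMSO-control baseline and the maximum response at 20 µg/mL.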

HepG2 [2] = test: Inhibition of TPA-induced NF-kappaB activation in human HepG2 cells by luciferase assay; format: functional, cell-based
In short: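 NFκB-luciferase reporter construct activated with TPA (phorbol ester). IC50 is the concentration that reduces TPA-activated NFκB luciferase activity by 50%.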

HepG2 [3] = test: Cytotoxicity against human HepG2 cells; format: cell-based
[4] = molecular target: Prostaglandin G/H synthase 1 (Homo sapiens) (UniProt P23219); test: Inhibition of COX1
Sequence of Prostaglandin G/H synthase 1 (Homo sapiens) (P23219 whole entry): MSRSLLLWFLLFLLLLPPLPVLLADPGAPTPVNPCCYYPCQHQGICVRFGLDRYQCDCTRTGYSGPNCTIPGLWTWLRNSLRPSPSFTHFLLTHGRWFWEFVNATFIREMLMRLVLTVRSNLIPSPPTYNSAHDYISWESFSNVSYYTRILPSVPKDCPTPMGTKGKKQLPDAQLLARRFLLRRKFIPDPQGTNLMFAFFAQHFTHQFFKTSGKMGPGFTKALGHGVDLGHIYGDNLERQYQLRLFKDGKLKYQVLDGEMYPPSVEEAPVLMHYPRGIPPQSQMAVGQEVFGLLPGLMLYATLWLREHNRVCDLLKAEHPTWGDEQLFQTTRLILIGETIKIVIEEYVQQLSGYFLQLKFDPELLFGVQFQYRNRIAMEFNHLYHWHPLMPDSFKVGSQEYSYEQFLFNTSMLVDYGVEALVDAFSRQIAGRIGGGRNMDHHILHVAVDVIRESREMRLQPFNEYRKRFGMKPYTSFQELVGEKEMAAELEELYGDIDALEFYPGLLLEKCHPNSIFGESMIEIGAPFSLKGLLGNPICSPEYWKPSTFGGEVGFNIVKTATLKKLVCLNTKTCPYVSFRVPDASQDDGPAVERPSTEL
In short: (§1)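 COX-1 and COX-2 activity read out as PGE2 production. Indomethacin served as the positive control.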

[5] = molecular target: T1, Prostaglandin G/H synthase 2 (Homo sapiens, UniProt P35354); test: (§2) Inhibition of COX2; in short: as §1
T1 sequence (P35354 whole entry): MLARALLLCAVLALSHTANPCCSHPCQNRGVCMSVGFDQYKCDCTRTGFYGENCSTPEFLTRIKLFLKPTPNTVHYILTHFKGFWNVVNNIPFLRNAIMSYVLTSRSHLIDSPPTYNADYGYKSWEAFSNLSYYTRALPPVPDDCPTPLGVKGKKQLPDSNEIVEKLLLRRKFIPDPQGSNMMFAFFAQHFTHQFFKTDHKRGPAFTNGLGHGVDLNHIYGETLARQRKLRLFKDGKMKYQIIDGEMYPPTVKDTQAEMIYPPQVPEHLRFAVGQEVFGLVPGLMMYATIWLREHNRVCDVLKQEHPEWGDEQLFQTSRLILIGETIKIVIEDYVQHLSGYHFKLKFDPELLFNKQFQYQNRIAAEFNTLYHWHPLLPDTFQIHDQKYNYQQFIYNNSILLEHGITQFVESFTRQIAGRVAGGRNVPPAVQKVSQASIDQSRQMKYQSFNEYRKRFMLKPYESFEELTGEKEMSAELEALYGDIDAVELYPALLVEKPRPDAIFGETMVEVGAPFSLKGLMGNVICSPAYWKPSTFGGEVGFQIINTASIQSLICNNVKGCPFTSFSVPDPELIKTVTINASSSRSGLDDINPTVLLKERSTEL

[6] = molecular target: T2, Prostaglandin G/H synthase 2 (Homo sapiens) (UniProt P35354); test: as §2; in short: as §1
T2 sequence (whole entry): T1 sequence (P35354 whole entry)

**Q.** With `O=c1cc(-c2ccc(Br)cc2)oc2ccccc12` as the compound, how does the EC50 (HepG2 [1]) read?
**A.** Its EC50 is 30 µM.

**Q.** For `O=c1cc(-c2ccccc2)oc2ccc3ccccc3c12` [BETA-NAPHTHOFLAVONE], which EC50 (HepG2 [1]) is on record?
**A.** Its EC50 is 8 µM.

**Q.** Which IC50 (HepG2 [2]) does the source give for `CCCCCCCCCCCCCCCCCC(=O)O[C@H]1C[C@@H](O)[C@]2(C)[C@H]3CC[C@@H]4[C@@H]([C@@](C)(O)CCC=C(C)C)CC[C@@]4(C)[C@]3(C)CC[C@H]2C1(C)C` [BRUGUIERIN A] here?
**A.** The IC50 was 1.4 µM.

**Q.** And the Activity (HepG2 [3])?
**A.** Its Activity is “Non-toxic”.

**Q.** And the EC50 (HepG2 [1])?
**A.** Its EC50 is 7.8 µM.

**Q.** What about the Activity [4] of the same compound?
**A.** Its Activity is “inactive”.

**Q.** And the IC50 [5]?
**A.** The IC50 was 0.37 µM.

**Q.** How did the Activity (HepG2 [3]) turn out when `CCCCCCCCCCCCCCCCCC(=O)O[C@H]1CC[C@]2(C)[C@H]3[C@H](O)C[C@@H]4[C@@H]([C@@](C)(O)CCC=C(C)C)CC[C@@]4(C)[C@]3(C)CC[C@H]2C1(C)C` [BRUGUIERIN B] was run?
**A.** Its Activity is “Non-toxic”.

**Q.** What about the EC50 (HepG2 [1]) of the same compound?
**A.** The EC50 was 9.4 µM.

**Q.** What about the Activity [4] of the same compound?
**A.** Its Activity is “inactive”.

**Q.** And the Activity [6]?
**A.** Its Activity is “inactive”.

**Q.** With `CCCCCCCCCCCCCCCCCC(=O)O[C@H]1C[C@@H](O)[C@]2(C)[C@H]3CC[C@@H]4[C@@H]([C@@](C)(O)C/C=C/C(C)(C)OO)CC[C@@]4(C)[C@]3(C)CC[C@H]2C1(C)C` [BRUGUIERIN C] as the compound, how does the Activity (HepG2 [3]) read?
**A.** Its Activity is “Non-toxic”.

**Q.** What about the EC50 (HepG2 [1]) of the same compound?
**A.** The EC50 was 15.7 µM.

**Q.** What about the Activity [4] of the same compound?
**A.** Its Activity is “inactive”.

**Q.** What about the Activity [6] of the same compound?
**A.** Its Activity is “inactive”.

**Q.** `C[S+]([O-])CCCCN=C=S` (stereo unspecified) [SULFORAPHANE] was tested. Which EC50 (HepG2 [1]) did it give?
**A.** Its EC50 is 4 µM.
